Results as given in ChEMBL document CHEMBL3393007, “IND-2, a pyrimido[1″,2″:1,5]pyrazolo[3,4-b]quinoline derivative, circumvents multi-drug resistance and causes apoptosis in colon cancer cells” (Bioorg Med Chem, 2015).
Active and inactive are the calls of the source.

What was measured:
A2780 = assay: Cytotoxicity against human A2780 cells after 72 hrs by MTT assay; type: functional, cell-based; details: A2780, 72 h
Outline: (§1)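 MTT assay over 0.1–100 μM with a 72 hr exposure, then 4 hr with MTT (4 mg/mL). Formazan dissolved in DMSO, A570 read. IC50 from survival curves (Bliss method); three independent experiments in triplicate; 100 μM taken as cut-off.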

2008 = assay: Cytotoxicity against human 2008 cells after 72 hrs by MTT assay; type: functional, cell-based; details: Homo sapiens, 2008, 72 h; outline: as §1
MCF7 = assay: Cytotoxicity against human MCF7 cells after 72 hrs by MTT assay; type: functional, cell-based; details: MCF7, 72 h
Outline: (§2)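 Seeding was 6×10^3 cells/well (MDCK, NIH/3T3, MCF-7, MDA-MB-231, LS-180, LS-174, LoVo, S1) after trypsinisation, in DMEM with 10% FBS. Compound at 0.1–100 μM for 72 hr, then MTT (4 mg/mL) for 4 hr. Formazan dissolved in DMSO, absorbance at 570 nm. IC50 by Bliss method; means ± SD, ≥3 experiments in triplicate.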

[1] = Cytotoxicity against mouse NIH/3T3 cells after 72 hrs by MTT assay; type: cell-based; details: NIH3T3, 72 h; outline: as §2
MDCK = assay: Cytotoxicity against MDCK cells after 72 hrs by MTT assay; type: cell-based; details: Canis lupus familiaris; outline: as §2
[2] = Cytotoxicity against human S1 cells after 72 hrs by MTT assay; type: functional, cell-based; details: S1, 72 h; outline: as §2
[3] = Cytotoxicity against human PC3 cells after 72 hrs by MTT assay; type: functional, cell-based; details: PC-3, 72 h
Outline: (§3)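 HCT-116, HCT-15, HT-29, DU-145, PC-3 or HEK293/pcDNA3.1 cells in DMEM with 10% FBS were trypsinised and seeded at 5×10^3 cells/well. They received compound at 0.1–100 μM for 72 hr, then MTT (4 mg/mL) for 4 hr. Formazan was dissolved in DMSO and A570 read. IC50 by Bliss method from survival curves; ≥3 experiments, each in triplicate.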

HepG2 [4] = assay: Cytotoxicity against human HepG2 cells after 72 hrs by MTT assay; type: functional, cell-based; details: HepG2, 72 h; outline: as §1
MDA-MB-231 = assay: Cytotoxicity against human MDA-MB-231 cells after 72 hrs by MTT assay; type: functional, cell-based; details: MDA-MB-231, 72 h; outline: as §2
HT-29 = assay: Cytotoxicity against human HT-29 cells after 72 hrs by MTT assay; type: functional, cell-based; details: HT-29, 72 h; outline: as §3
HCT-15 = assay: Induction of morphological changes in human HCT15 cells at 0.5 to 10 uM after 68 hrs by inverted microscopy; type: functional, cell-based
Outline: (§4)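 HCT-116, HCT-15 and HEK293 cells were treated with 0, 0.5, 2 or 10 μM for 68 hr. Each treatment was in triplicate. Cells were photographed under an inverted microscope at 20X and representative images shown.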

[5] = Cytotoxicity against drug-resistant human S1-M1-80 cells expressing ABCG2 G482 mutant after 72 hrs by MTT assay relative to SN-38; type: functional
HEK293 [6] = assay: Induction of morphological changes in HEK293 cells at 0.5 to 10 uM after 68 hrs by inverted microscopy; type: cell-based; details: human, hek293, 68 h; outline: as §4
HEK293 [7] = assay: Cytotoxicity against HEK293 cells expressing ABCG2 gene assessed as reduction in cell viability at 0.001 to 100 uM after 72 hrs by MTT assay; type: functional, cell-based; details: Homo sapiens
Outline: (§5)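 HEK293 stably overexpressing ABCB1 or ABCG2 (R2), with empty-vector HEK293/pcDNA3.1 as the parental control, grown in DMEM with 10% FBS at 37 °C and 5% CO2. Cells were trypsinised and seeded at 5×10^3 cells/well, then exposed to serial concentrations for 72 hr. MTT (4 mg/mL) was added for 4 hr, formazan dissolved in DMSO, and A570 read. IC50 from survival curves (Bliss method), means ± SD of triplicates.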

[8] = Cytotoxicity against human LS180 cells after 72 hrs by MTT assay; type: functional, cell-based; details: LS180, 72 h; outline: as §2
HepG2 [9] = assay: Cytotoxicity against human HepG2 cells assessed as reduction in cell viability at 10 uM after 24 hrs by Celltiter-Glo luminescent cell viability assay; type: cell-based; details: hepg2, 24 h
Outline: (§6)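 Viability of HepG2 cells was measured in parallel with the PXR reporter assay. Cells were transfected, plated at 10,000/well in phenol red-free DMEM with 5% charcoal/dextran-treated FBS, and treated 24 hr with 1 or 10 μM or DMSO. ATP was quantified by CellTiter-Glo luminescence. Means ± SD of triplicates, t-test versus DMSO.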

[10] = target: T1, Nuclear receptor subfamily 1 group I member 2 (Homo sapiens, UniProt O75469); assay: Transactivation of human PXR expressed in human HepG2 cells co-expressing pGL3-CYP3A4-luciferase gene assessed as increase in CYP3A4 promoter activity at 10 uM after 24 hrs by luciferase reporter gene assay; details: hepg2, 24 h
T1 sequence (O75469 whole entry): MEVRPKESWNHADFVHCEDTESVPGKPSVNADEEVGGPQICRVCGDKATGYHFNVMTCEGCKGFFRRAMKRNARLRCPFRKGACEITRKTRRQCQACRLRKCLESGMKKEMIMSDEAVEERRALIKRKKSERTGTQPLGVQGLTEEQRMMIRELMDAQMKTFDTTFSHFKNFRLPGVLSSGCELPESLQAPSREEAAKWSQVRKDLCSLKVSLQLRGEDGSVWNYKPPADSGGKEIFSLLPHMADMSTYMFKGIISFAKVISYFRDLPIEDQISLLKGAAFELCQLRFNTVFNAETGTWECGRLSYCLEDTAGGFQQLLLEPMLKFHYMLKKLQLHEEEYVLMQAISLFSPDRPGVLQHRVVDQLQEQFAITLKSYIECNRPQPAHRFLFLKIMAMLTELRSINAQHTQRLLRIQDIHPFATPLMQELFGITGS

[11] = Cytotoxicity against human HCT15 cells after 72 hrs by MTT assay; type: functional, cell-based; details: HCT-15, 72 h; outline: as §3
[12] = Cytotoxicity against human LS174 cells after 72 hrs by MTT assay; type: functional, cell-based; details: LS174, 72 h; outline: as §2
HEK293 [13] = assay: Cytotoxicity against HEK293 cells expressing pcDNA3.1 after 72 hrs by MTT assay; type: cell-based; details: Homo sapiens, HEK293, 72 h; outline: as §3
HepG2 [14] = assay: Cytotoxicity against human HepG2 cells assessed as reduction in cell viability at 1 uM after 24 hrs by Celltiter-Glo luminescent cell viability assay; type: cell-based; details: hepg2, 24 h; outline: as §6
[15] = Cytotoxicity against drug-resistant human S1-M1-80 cells expressing ABCG2 G482 mutant after 72 hrs by MTT assay relative to topotecan; type: functional
HCT-116 [16] = assay: Induction of morphological changes in human HCT116 cells at 0.5 to 10 uM after 68 hrs by inverted microscopy; type: functional, cell-based; outline: as §4
[17] = Cytotoxicity against human HCT116 cells after 72 hrs by MTT assay; type: functional, cell-based; details: HCT-116, 72 h; outline: as §3
[18] = target: T1, Nuclear receptor subfamily 1 group I member 2; assay: Transactivation of human PXR expressed in human HepG2 cells co-expressing pGL3-CYP3A4-luciferase gene assessed as increase in CYP3A4 promoter activity at 1 uM after 24 hrs by luciferase reporter gene assay; type: ADME, cell-based; details: hepg2, 24 h
Outline: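 HepG2 cells were transiently cotransfected with pcDNA3-hPXR and pGL3-CYP3A4-luc; after 24 hr they were plated at 10,000/well in phenol red-free DMEM with 5% charcoal-stripped FBS. […] Activity expressed as fold over DMSO; three independent experiments.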

LoVo = assay: Cytotoxicity against human LoVo cells after 72 hrs by MTT assay; type: functional, cell-based; outline: as §2
HEK293 [19] = assay: Cytotoxicity against HEK293 cells expressing ABCB1 gene assessed as reduction in cell viability at 0.001 to 100 uM after 72 hrs by MTT assay; type: functional, cell-based; details: Homo sapiens; outline: as §5
DU-145 = assay: Cytotoxicity against human DU145 cells after 72 hrs by MTT assay; type: functional, cell-based; details: DU-145, 72 h; outline: as §3
HCT-116 [20] = assay: Induction of mitochondrial membrane potential loss in human HCT116 cells at 1 uM after 4 hrs by mitotracker red and Alexa Fluor 488 annexin V staining based flow cytometry; type: functional
Outline: (§7)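 HCT-116 cells in 6-well plates, in complete medium, were exposed to 0, 1 or 10 μM for 4 hr. Harvested cells were stained with MitoTracker Red (4 μL of 10 μM working solution per mL) for 30 min at 37 °C, washed, then given Alexa Fluor 488 annexin V for 15 min in annexin-binding buffer. Flow cytometry emission at 530 and 585 nm; two independent experiments in triplicate.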

HCT-116 [21] = assay: Induction of mitochondrial membrane potential loss in human HCT116 cells at 10 uM after 4 hrs by mitotracker red and Alexa Fluor 488 annexin V staining based flow cytometry; type: functional; outline: as §7
HCT-116 [22] = assay: Induction of mitochondrial membrane potential loss in human HCT116 cells after 4 hrs by mitotracker red and Alexa Fluor 488 annexin V staining based flow cytometry; type: functional, cell-based; outline: as §7
HCT-116 [23] = assay: Induction of DNA fragmentation in human HCT116 cells at 2.5 uM after 6 hrs by ethidium bromide staining based agarose gel electrophoresis; type: functional, cell-based
Outline: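 HCT-116 cells were cultured with or without 2.5 μM for 6 hr. Genomic DNA was extracted with a purification kit, resolved on 1% agarose gels at 40 V, stained with ethidium bromide and photographed, with untreated DNA loaded at 500 ng and 1 μg.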

Homo sapiens = species on record: Homo sapiens; assay: Cytotoxicity against drug-resistant human S1-M1-80 cells expressing ABCG2 G482 mutant after 72 hrs by MTT assay; type: functional, cell-based
Outline: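 S1-M1-80 colon cells (G482 mutant ABCG2), maintained in medium with 80 μM mitoxantrone, tested by MTT alongside parental S1. 72 hr exposure, MTT 4 hr, DMSO solubilisation, A570. IC50 by Bliss method; SN-38 and topotecan run as comparators; means ± SD of triplicate determinations.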

| Compound | IC50 (A2780) [µM] | IC50 2008 [µM] | IC50 (MCF7) [µM] | IC50 [1] [µM] | IC50 (MDCK) [µM] | IC50 [2] [µM] | IC50 [3] [µM] | IC50 (HepG2 [4]) [µM] | IC50 (MDA-MB-231) [µM] | IC50 (HEK293 [13]) [µM] | IC50 [17] [µM] | IC50 (DU-145) [µM] | also measured |
| --- | --- | --- | --- | --- | --- | --- | --- | --- | --- | --- | --- | --- | --- |
| CCN(CC)CCNc1cc(C)nc2c3cc4ccccc4nc3nn12 | 87.5 | 78.1 | 53.5 | 48.2 | 41.6 | 44.6 | 62.5 | 67.4 | 58.8 |  |  |  |  |
| Cc1cc(Cl)n2nc3nc4ccccc4cc3c2n1 | 11.6 | 17.4 | 7.4 | 23.6 | 19.7 | 0.8 | 0.9 | 9.7 |  | 7.8 | 0.6 | 1.2 | IC50 (HT-29): 0.791 µM; Activity (HCT-15): Active; fold change (FC) [5]: 3; Activity (HEK293 [6]): Toxic; Activity (HEK293 [7]): Active; IC50 [8]: 1.02 µM; Activity (HepG2 [9]): Toxic; Activity [10]: Not Active; IC50 [11]: 0.671 µM; IC50 [12]: 0.875 µM; Activity (HepG2 [14]): Non-toxic; fold change (FC) [15]: 3; Activity (HCT-116 [16]): Active; Activity [18]: Not Active; IC50 (LoVo): 0.994 µM; Activity (HEK293 [19]): Active; Activity (HCT-116 [20]): 68.46%; Activity (HCT-116 [21]): 98.36%; Activity (HCT-116 [22]): Dose-dependent effect; Activity (HCT-116 [23]): Active |
| Cc1cc(=O)n2nc3nc4ccccc4cc3c2[nH]1 | 74.3 | 88.6 |  | 98.4 | > 100 | 63.6 | 46.5 | 89.5 |  | 69.6 |  |  |  |
| Cc1cc(NCCCN(C)C)n2nc3nc4ccccc4cc3c2n1 | 65.8 | 87.6 | > 100 | > 100 |  | 83.4 | 60.5 | 73.2 |  | 39.9 |  |  |  |
| Cc1cc(N2CCOCC2)n2nc3nc4ccccc4cc3c2n1 | > 100 | > 100 | 98.4 | > 100 | > 100 | 67.4 | 78.3 | > 100 | 88.2 |  | 88.9 |  |  |
| CCc1c2c(nc3ccc(O)cc13)-c1cc3c(c(=O)n1C2)COC(=O)[C@]3(O)CC |  |  |  |  |  |  |  |  |  |  |  |  | Activity (Homo sapiens): inactive |
| Cc1cc(NCCN(C)C)n2nc3nc4ccccc4cc3c2n1 | > 100 | > 100 |  | > 100 | > 100 | 69.8 | 79.8 | > 100 | 48.7 | 93.4 | 65.8 | 59.9 |  |
| Cc1cc(N(C)C)n2nc3nc4ccccc4cc3c2n1 | 49.9 | 47.9 | 79.6 |  |  | 58.3 | 88.8 | 67.9 | 44.8 |  | 53.6 | 28.6 |  |
| CO[C@H]1/C=C/O[C@@]2(C)Oc3c(C)c(O)c4c(O)c(c(/C=N/N5CCN(C)CC5)c(O)c4c3C2=O)NC(=O)/C(C)=C\C=C\[C@H](C)[C@H](O)[C@@H](C)[C@@H](O)[C@@H](C)[C@H](OC(C)=O)[C@@H]1C [RIFAMPIN] |  |  |  |  |  |  |  |  |  |  |  |  | Activity (HepG2 [9]): Toxic |
| CCN(CC)CCCNc1cc(C)nc2c3cc4ccccc4nc3nn12 | 55.7 | 65.3 |  | > 100 |  | 53.7 | 78.5 | 89.9 | 34.6 | 41.8 |  |  |  |
